# Sampled rows, rich in hits. Any-hit rate of the full collection: about 1.9%.
# NCF1 inh – inhibitors of human p47phox binding | P14598 | p47phox/p22phox peptide binding, fluorescence polarization, 2 h | inhibition, % at 24.7 µM | actives 0.53% (n = 220,000);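 active = inhibition above about 30%, limit read from the data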;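 also: 0% = p47phox with labelled peptide and 100% = labelled peptide alone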
# Target sequence (P14598 whole entry, looked up): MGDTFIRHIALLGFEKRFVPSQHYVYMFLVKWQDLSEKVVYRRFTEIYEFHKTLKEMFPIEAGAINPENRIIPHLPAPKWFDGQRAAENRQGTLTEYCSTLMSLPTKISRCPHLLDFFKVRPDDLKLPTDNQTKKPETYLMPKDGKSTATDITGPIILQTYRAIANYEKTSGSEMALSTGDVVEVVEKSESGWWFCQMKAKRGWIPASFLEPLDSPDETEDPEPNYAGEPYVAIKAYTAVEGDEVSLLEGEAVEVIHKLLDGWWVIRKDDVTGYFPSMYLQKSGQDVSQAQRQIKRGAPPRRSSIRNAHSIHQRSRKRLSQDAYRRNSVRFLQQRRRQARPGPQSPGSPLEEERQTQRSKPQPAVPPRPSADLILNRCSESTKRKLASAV
# RAM inhibit – yeast RAM network inhibition | S. cerevisiae dse1pr::URA3 reporter, 5-FOA growth OD615, 2 d; analog-sensitive cbk1-as2 kinase mutant strain | inhibition, % at 50 µM | actives 1.8% (n = 190,000) | AID 868;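 active = inhibition above a set limit, 3 SD over mean compound inhibition, cut at about 8.4% in these data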;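 also: 0% = DMSO-only wells with no growth and 100% = 10 µM 1-NA-PP1 full growth; inhibition rescues growth on 5-FOA so higher OD means more RAM inhibition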
# pCIP destab – p/CIP protein destabilization; F442A p/CIP-EGFP cells, EGFP fluorescence, 16 h; actives 0.01% (n = 290,000); decrease of EGFP signal, % at 10 µM; AID 1984; Q05BA5;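 active = EGFP signal decrease of at least 30% at 10 µM or well 3 SD below plate mean, unless failing retest; inactive = the rest, including hits failing retest or dose response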
# Dynein transport – dynein cargo transport inhibition. 3617.4 mouse cells, GR-EGFP nuclear translocation imaging; test concentration mostly 20 µM; stimulated with dexamethasone, 1 µM; active compounds read low. z-score, hits read low. actives 0.47% (n = 220,000). AID 1381;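 active = plate z-score of nuclear minus cytoplasmic receptor signal below a set negative limit, without overly bright fluorescence or cell loss, cut at about -3.5 in these data, passing the limit was not always enough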;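 also: z-score of nuclear minus cytoplasmic ring GR-EGFP intensity difference per well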
#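 Schedule: 48 h induction, then 1 h compound, then 30 min agonist, 37 °C. Buffer or medium: tetracycline-free induction medium containing charcoal-stripped FBS. Reagent: 1.0 µM final dexamethasone stimulus. Evaluation: nuclear versus cytoplasmic GR-EGFP signal, averaged per well. Signal: high-content fluorescence imaging after fixation.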
# RAM 5-FOA – RAM network inhibitors in efflux-deficient yeast; AID 1305; max inhibition, %; S. cerevisiae efflux-deficient reporter strain, 5-FOA growth OD615, 2 days; 1,200 tested, under 10 active; shares compounds with RAM inhibit; call rule not given here;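 also: plate controls were vehicle for no effect and reference inhibitor for full effect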
# Dynein confirm – dynein cargo transport inhibition, confirmation | calls only at 20 µM | actives 69% (n = 1,000) | 3617.4 GR-EGFP nuclear translocation imaging, dexamethasone-induced | shares compounds with Dynein transport | AID 463116;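 active = inhibition of receptor movement into the nucleus at or above a set limit in both runs, with normal cell brightness and cell count; inconclusive = limit reached in only one run, brightness and count normal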;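 also: dexamethasone at 1 µM final in well for 30 min; nuclear minus cytoplasmic GR-EGFP mean intensity difference in channel 2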
# Starred values were filed as active, the others as inactive; i = inactive; ? = inconclusive; / = no result shown; + = active, no number.
SMILES,NCF1 inh,RAM inhibit,pCIP destab,Dynein transport,Dynein confirm,others
COc1ccc(Oc2cc(NC(=O)c3nn(C)cc3[N+](=O)[O-])cc([N+](=O)[O-])c2)cc1,-11.3,2.7,-25.7,-3.99*,+,
CC1(C)C[C@H]2C=C(C=O)[C@]3(C=O)C[C@]3(C)[C@H]2C1,-5.5,-2.4,-3.5,-5.09,+,
CNc1cc(Cl)c2nonc2c1[N+](=O)[O-],11.4,0.1,-25.7,-6.95*,?,
COC1=CCC2([N+](=O)[O-])CN(C)CC1([N+](=O)[O-])C2 (configuration not stated),-2.4,3.3,-1.8,-0.0065,/,
O=S(=O)(c1ccccc1)N1CCCCC1c1cccnc1 (configuration not stated),43.4*,1.4,-11.2,-0.744,/,
Cc1c(NP(=O)(C(C)(C)C)C(C)(C)C)c(=O)n(-c2ccccc2)n1C,-0.5,2.6,-7.0,-0.481,/,
CN1CC=C(/C=C/c2ccc(-c3ccccc3)cc2)CC1,/,/,-5.4,/,/,
COc1cc(NC(=O)CN2C3CCC2CC(O)(c2cccnc2)C3)cc(OC)c1 (configuration not stated),-15.9,-0.8,-9.9,-0.341,/,
COc1cccc(C2CC3C(=O)C=CC2N3Cc2ccccc2)c1 (configuration not stated),-3.4,0.8,-8.4,-3.78*,+,
CCOC(=O)C(O)(c1ccc(N(CC)C(=O)COc2ccccc2)cc1)C(F)(F)F (configuration not stated),9.9,-0.4,-9.5,0.221,/,
O=C(C1CCN(S(=O)(=O)c2ccccc2)CC1)N1CCC2(CC1)OCCO2,-0.1,0.0,-0.1,-0.105,/,
CCN(CC)c1ccc(C=C2C(=O)NC(=S)NC2=O)cc1,-243.1,/,-4.6,-5.12*,?,
O=C1NC(=O)N(Cc2ccco2)C(=O)/C1=C/C=C/c1ccco1,-6.7,/,-3.6,-3.79*,?,
CN1C(=O)c2ccccc2NC(=O)C1Cc1ccccc1 (configuration not stated),-0.8,-0.5,5.7,0.679,/,
Cc1oc2ccc(OC(=O)N(C)C)cc2c1C(=O)OC(C)C,-8.4,0.9,-3.7,0.321,/,
CCCCn1c(O)c(C(C)=NC(Cc2c[nH]c3ccccc23)C(=O)OC)c(=O)[nH]c1=O (configuration not stated),-17.1,1.9,5.9,-0.249,/,
Cc1ccnc(NS(=O)(=O)c2ccc(N=Cc3c(O)n(C)c(=O)n(C)c3=O)cc2)n1,-12.9,3.3,-4.0,-1,/,
CCN1C(=O)/C(=C/c2ccc3c(c2)CCN3CCCCl)C(=O)NC1=S,3.2,16.5*,-17.4,-1.33,/,RAM 5-FOA=5.1
O=C1NC(=O)N(CCc2ccc(F)cc2)C(=O)/C1=C\C=C\c1ccccc1,-7.2,4.9,-4.7,-4.08*,+,
CN1CCN(c2ccc([N+](=O)[O-])c3no[n+]([O-])c23)CC1,-91.8,/,-69.6,-4.68*,i,
Cc1ccc(N2C(=O)NC(=O)/C(=C\C=C\c3ccco3)C2=O)cc1C,-18.0,3.6,-34.2,-5.65*,+,
Cc1nn(Cc2ccccc2)c(C)c1C=C1C(=O)NC(=S)NC1=O,-100.4,0.0,-1.4,-4.68*,i,
Cc1cccc(N2C(=O)NC(=O)/C(=C\C=C\c3ccco3)C2=O)c1,-31.5,/,-18.8,-4.96*,+,
C=CCN1C(=O)/C(=C/c2cc(C)n(-c3cccnc3)c2C)C(=O)NC1=S,-22.1,4.7,-20.7,-6.46*,i,
COc1ccc(OC)c(N2C(=O)NC(=O)/C(=C/c3ccc([N+](=O)[O-])s3)C2=O)c1,-81.7,-1.2,-25.3,-5.34*,+,
SMILES,NCF1 inh,RAM inhibit,pCIP destab,Dynein transport,Dynein confirm,others
O=C(Nc1ccncc1)c1cccn(Cc2ccccc2)c1=O,-6.4,0.7,0.4,-0.0793,/,
CCOC(=O)C(O)(c1ccc(NC(=O)c2ccc(Cl)c(Cl)c2)cc1)C(F)(F)F (configuration not stated),-103.3,/,-8.6,-0.258,/,
O=C1NC(=O)N(Cc2ccccc2)C(=O)/C1=C\C=C\c1ccco1,-217.6,5.5,-32.2,-4.42*,+,
O=C1NC(=O)N(c2ccccc2)C(=O)/C1=C/C=C/c1ccco1,-47.1,/,-29.5,-2.2,/,
Nc1ccc(S(=O)(=O)N2CCCCC2c2cccnc2)cc1 (configuration not stated),-12.6,1.6,-4.2,0.913,/,
Cc1cc([N+](=O)[O-])c2ccccc2[n+]1[O-],-2.2,/,-11.8,-4.55*,+,
C[C@]12CCC(=O)C=C1CC[C@@H]1C2[C@H](O)C[C@]2(C)C(=O)CCC12 (some centres not stated),/,/,-9.0,/,/,
Cc1c(CC(=O)N2C[C@H]3C[C@@H](C2)c2cccc(=O)n2C3)c(=O)oc2cc(O)c(Cl)cc12,/,/,-11.3,/,/,
Cc1nonc1-c1nc(-c2nonc2N)n[nH]1,-10.2,1.1,-11.0,-0.739,/,
Cc1ccc(N2C(=O)NC(=O)/C(=C\C=C\c3ccco3)C2=O)cc1,-51.6,/,-19.9,-5.06*,+,
C=C1C(=O)O[C@H]2C[C@@H](C)[C@@H]3C=CC(=O)[C@@]3(C)C[C@H]12,-8.2,/,-41.2,-3.85*,+,
Cc1cccc(OP(=O)(Nc2ccc(F)cc2)Oc2cccc(C)c2)c1,-4.8,6.1,3.8,-0.045,/,
O=C(Nc1ccccc1)c1cccn(Cc2ccccc2)c1=O,-17.6,9.2*,4.7,-0.737,/,
N#CC(C#N)=Cc1ccc(C=C(C#N)C#N)cc1,-4.3,/,5.7,-4.3*,?,
O=C1NC(=S)N(c2ccc(F)cc2)C(=O)/C1=C/c1ccco1,/,/,-10.1,/,/,
C=CCN1C(=O)NC(=O)/C(=C/c2ccc(OC)c(CSc3ccccn3)c2)C1=O,-22.2,0.5,-13.7,-0.747,/,
O=C(C1CC(=O)N(C2CCCCCCC2)C1)N1CCC2(CC1)OCCO2 (configuration not stated),34.5*,0.7,1.2,0.891,/,
CCc1ccc(-c2nn(Cc3ccccc3)cc2C=O)cc1,-9.9,-0.4,3.0,1.64,/,
CCc1ccc(N2C(=O)NC(=O)C(Cc3ccc(OC)cc3OC)C2=O)cc1 (configuration not stated),-6.2,2.1,-10.0,-0.738,/,
Fc1ccc(C2=CCN(C(c3cccs3)c3nnnn3CCc3ccccc3)CC2)cc1 (configuration not stated),-55.2,10.2*,2.0,-0.818,/,
CN1CCN(/N=C/c2c(O)n(C)c(=O)n(C)c2=O)CC1,-3.0,0.3,-12.2,-0.464,/,
CCCCCn1c(=O)c(C(=O)Nc2nc(CC(=O)OCC)cs2)c(O)c2ccccc21,-4.5,25.3*,6.6,0.152,/,RAM 5-FOA=2.6
C=CCN1C(=O)NC(=O)/C(=C/C=C/c2ccccc2)C1=O,29.9,5.8,0.7,-4.88*,+,
Cn1cccc1/C=C1\C(=O)NC(=O)N(Cc2ccco2)C1=O,-23.3,0.9,-13.1,-0.227,/,
C/C(=C\c1ccc(N(C)C)cc1)[N+](=O)[O-],10.8,1.0,-8.3,-4.52*,+,
CCN(CC)c1ccc(/C=N/c2sc3c(c2C#N)C2CCN3CC2)c(O)c1,73.8*,0.4,-2.2,-3.73,+,
c1ccc(CCNCc2cccs2)cc1,/,/,-8.8,/,/,

# From PubChem
